Laboratory results reported in ChEMBL document CHEMBL1151705, “Novel azalides derived from 16-membered macrolides. Part II: Isolation of the linear 9-formylcarboxylic acid and its sequential macrocyclization with an amino alcohol or an azidoamine” (2008).
≈ marks a conversion by molar mass, not a printed value.

Key:
Format in all cases: functional
Streptococcus pneumoniae [1] = test: Antimicrobial activity against Streptococcus pneumoniae 9 expressing mefA after 20 hrs by agar dilution method; details: Streptococcus pneumoniae, 20 h; read-out: MIC
How it was run: (§1)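 Streptococci, H. influenzae and M. catarrhalis were precultured on blood agar plates. Suspensions of about 10⁶ CFU/ml were inoculated onto sensitivity disk agar supplemented with 5% horse blood and incubated at 37 °C for 20 h. MIC was read as the lowest drug concentration with no visible growth.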

Moraxella catarrhalis [2] = test: Antimicrobial activity against drug-susceptible Moraxella catarrhalis 2 after 20 hrs by agar dilution method; details: Moraxella catarrhalis, 20 h; read-out: MIC; how it was run: as §1
Haemophilus influenzae [3] = test: Antimicrobial activity against drug-susceptible Haemophilus influenzae 2 after 20 hrs by agar dilution method; details: Haemophilus influenzae, 20 h; read-out: MIC; how it was run: as §1
Staphylococcus aureus [4] = test: Antimicrobial activity against Staphylococcus aureus 4 constitutively expressing ermA after 20 hrs by agar dilution method
How it was run: (§2)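 Agar dilution MIC. S. aureus seed culture was grown in sensitivity test broth. Cell suspension (about 10⁶ CFU/ml) was inoculated onto sensitivity disk agar with 5% horse blood and incubated at 37 °C for 20 h. MIC was the lowest drug concentration that prevented visible growth.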

Haemophilus influenzae [5] = test: Antimicrobial activity against drug-susceptible Haemophilus influenzae 1 after 20 hrs by agar dilution method; details: Haemophilus influenzae, 20 h; read-out: MIC; how it was run: as §1
Haemophilus influenzae [6] = test: Antimicrobial activity against drug-susceptible Haemophilus influenzae 3 after 20 hrs by agar dilution method; details: Haemophilus influenzae, 20 h; read-out: MIC; how it was run: as §1
Streptococcus pneumoniae [7] = test: Antimicrobial activity against Streptococcus pneumoniae 8 expressing inducible ermB after 20 hrs by agar dilution method; how it was run: as §1
Staphylococcus aureus [8] = test: Antimicrobial activity against drug-susceptible Staphylococcus aureus 3 after 20 hrs by agar dilution method; details: Staphylococcus aureus, 20 h; read-out: MIC; how it was run: as §2
Streptococcus pneumoniae [9] = test: Antimicrobial activity against Streptococcus pneumoniae 7 expressing inducible ermB after 20 hrs by agar dilution method; how it was run: as §1
Streptococcus pyogenes [10] = test: Antimicrobial activity against drug-susceptible Streptococcus pyogenes 1 after 20 hrs by agar dilution method; details: Streptococcus pyogenes, 20 h; read-out: MIC; how it was run: as §1
Haemophilus influenzae [11] = test: Antimicrobial activity against drug-susceptible Haemophilus influenzae 4 after 20 hrs by agar dilution method; details: Haemophilus influenzae, 20 h; read-out: MIC; how it was run: as §1
Staphylococcus aureus [12] = test: Antimicrobial activity against Staphylococcus aureus 6 expressing inducible ermB after 20 hrs by agar dilution method; how it was run: as §2
Staphylococcus aureus [13] = test: Antimicrobial activity against drug-susceptible Staphylococcus aureus 2 after 20 hrs by agar dilution method; details: Staphylococcus aureus, 20 h; read-out: MIC; how it was run: as §2
Moraxella catarrhalis [14] = test: Antimicrobial activity against drug-susceptible Moraxella catarrhalis 1 after 20 hrs by agar dilution method; details: Moraxella catarrhalis, 20 h; read-out: MIC; how it was run: as §1
Streptococcus pneumoniae [15] = test: Antimicrobial activity against Streptococcus pneumoniae 5 constitutively expressing ermB/mefA after 20 hrs by agar dilution method; details: Streptococcus pneumoniae, 20 h; read-out: MIC; how it was run: as §1
Streptococcus pneumoniae [16] = test: Antimicrobial activity against Streptococcus pneumoniae 10 expressing mefA after 20 hrs by agar dilution method; details: Streptococcus pneumoniae, 20 h; read-out: MIC; how it was run: as §1
Streptococcus pneumoniae [17] = test: Antimicrobial activity against drug-susceptible Streptococcus pneumoniae 2 after 20 hrs by agar dilution method; details: Streptococcus pneumoniae, 20 h; read-out: MIC; how it was run: as §1
Staphylococcus aureus [18] = test: Antimicrobial activity against drug-susceptible Staphylococcus aureus 209P JC-1 after 20 hrs by agar dilution method; details: Staphylococcus aureus, 209P, 20 h; read-out: MIC; how it was run: as §2
Streptococcus pyogenes [19] = test: Antimicrobial activity against Streptococcus pyogenes 2 constitutively expressing ermB after 20 hrs by agar dilution method; how it was run: as §1
Streptococcus pyogenes [20] = test: Antimicrobial activity against Streptococcus pyogenes 3 expressing mefA after 20 hrs by agar dilution method; details: Streptococcus pyogenes, 20 h; read-out: MIC; how it was run: as §1
Staphylococcus aureus [21] = test: Antimicrobial activity against Staphylococcus aureus 5 expressing inducible ermB after 20 hrs by agar dilution method; details: Staphylococcus aureus, 20 h; read-out: MIC; how it was run: as §2
Streptococcus pneumoniae [22] = test: Antimicrobial activity against Streptococcus pneumoniae 6 constitutively expressing ermB after 20 hrs by agar dilution method; details: Streptococcus pneumoniae, 20 h; read-out: MIC; how it was run: as §1
Streptococcus pneumoniae [23] = test: Antimicrobial activity against drug-susceptible Streptococcus pneumoniae DP1 Type1 after 20 hrs by agar dilution method; how it was run: as §1
[24] = Streptococcus pneumoniae, 20 h, read-out: MIC

SMILES | MIC (Streptococcus pneumoniae [1]) [µg/mL] | MIC (Moraxella catarrhalis [2]) [µg/mL] | MIC (Haemophilus influenzae [3]) [µg/mL] | MIC (Staphylococcus aureus [4]) [µg/mL] | MIC (Haemophilus influenzae [5]) [µg/mL] | MIC (Haemophilus influenzae [6]) [µg/mL] | MIC (Staphylococcus aureus [8]) [µg/mL] | MIC (Streptococcus pyogenes [10]) [µg/mL] | MIC (Haemophilus influenzae [11]) [µg/mL] | MIC (Staphylococcus aureus [12]) [µg/mL] | MIC (Staphylococcus aureus [13]) [µg/mL] | MIC (Moraxella catarrhalis [14]) [µg/mL] | MIC (Streptococcus pneumoniae [15]) [µg/mL] | MIC (Streptococcus pneumoniae [16]) [µg/mL] | MIC (Streptococcus pneumoniae [17]) [µg/mL] | MIC (Staphylococcus aureus [18]) [µg/mL] | MIC (Streptococcus pyogenes [19]) [µg/mL] | MIC (Streptococcus pyogenes [20]) [µg/mL] | MIC (Staphylococcus aureus [21]) [µg/mL] | MIC (Streptococcus pneumoniae [22]) [µg/mL] | also measured
CCOC(=O)[C@H]1[C@H](C)O[C@@H](O[C@H]2[C@H](N(C)C)[C@@H](O)[C@H](O[C@H]3[C@@H](CC=O)C[C@@H](C)[C@@H](OC(C)=O)CN(C)CCN(CCCCc4ccccc4)C(=O)C[C@@H](OC(=O)CC)[C@@H]3OC)O[C@@H]2C)C[C@@]1(C)OC(C)=O | 0.5 (≈ 0.497 µM) | 2 (≈ 1.99 µM) | 8 (≈ 7.95 µM) | > 128 | > 128 | > 128 | 1 (≈ 0.994 µM) | 0.5 (≈ 0.497 µM) | 16 (≈ 15.9 µM) | 1 (≈ 0.994 µM) | 2 (≈ 1.99 µM) | 1 (≈ 0.994 µM) | > 128 | 0.5 (≈ 0.497 µM) | 0.5 (≈ 0.497 µM) | 1 (≈ 0.994 µM) | > 128 | 2 (≈ 1.99 µM) | 0.5 (≈ 0.497 µM) | > 128 | MIC (Streptococcus pneumoniae [7]; [24]): 16 µg/mL (≈ 15.9 µM); MIC (Streptococcus pneumoniae [9]; [24]): 16 µg/mL (≈ 15.9 µM); MIC (Streptococcus pneumoniae [23]; [24]): 0.13 µg/mL (≈ 0.129 µM)
CCOC(=O)[C@H]1[C@H](C)O[C@@H](O[C@H]2[C@H](N(C)C)[C@@H](O)[C@H](O[C@H]3[C@@H](CC=O)C[C@@H](C)[C@@H](O)CN(CCCCc4ccccc4)CCCCNC(=O)C[C@@H](OC(=O)CC)[C@@H]3OC)O[C@@H]2C)C[C@@]1(C)OC(C)=O | 0.13 (≈ 0.133 µM) | 0.25 (≈ 0.256 µM) | 1 (≈ 1.02 µM) | > 128 | 16 (≈ 16.4 µM) | 4 (≈ 4.09 µM) | 0.5 (≈ 0.511 µM) | 0.06 (≈ 0.0613 µM) | 8 (≈ 8.18 µM) | 1 (≈ 1.02 µM) | 1 (≈ 1.02 µM) | 0.13 (≈ 0.133 µM) | > 128 | 0.13 (≈ 0.133 µM) | 0.25 (≈ 0.256 µM) | 0.25 (≈ 0.256 µM) | > 128 | 0.25 (≈ 0.256 µM) | 0.25 (≈ 0.256 µM) | > 128 | MIC (Streptococcus pneumoniae [7]; [24]): 8 µg/mL (≈ 8.18 µM); MIC (Streptococcus pneumoniae [9]; [24]): 8 µg/mL (≈ 8.18 µM); MIC (Streptococcus pneumoniae [23]; [24]): 0.13 µg/mL (≈ 0.133 µM)
CCOC(=O)[C@H]1[C@H](C)O[C@@H](O[C@H]2[C@H](N(C)C)[C@@H](O)[C@H](O[C@H]3[C@@H](CC=O)C[C@@H](C)[C@@H](O)CN(CCCCc4ccccc4)CCC(C)NC(=O)C[C@@H](OC(=O)CC)[C@@H]3OC)O[C@@H]2C)C[C@@]1(C)OC(C)=O (stereo in doubt; form 1) | 0.25 (≈ 0.256 µM) | 0.13 (≈ 0.133 µM) | 1 (≈ 1.02 µM) | > 128 | 16 (≈ 16.4 µM) | 4 (≈ 4.09 µM) | 0.25 (≈ 0.256 µM) | 0.06 (≈ 0.0613 µM) | 4 (≈ 4.09 µM) | 0.5 (≈ 0.511 µM) | 1 (≈ 1.02 µM) | 0.13 (≈ 0.133 µM) | > 128 | 0.25 (≈ 0.256 µM) | 0.13 (≈ 0.133 µM) | 0.25 (≈ 0.256 µM) | > 128 | 0.25 (≈ 0.256 µM) | 0.25 (≈ 0.256 µM) | > 128 | MIC (Streptococcus pneumoniae [7]): 128 µg/mL (≈ 131 µM); MIC (Streptococcus pneumoniae [9]): 128 µg/mL (≈ 131 µM); MIC (Streptococcus pneumoniae [23]): 0.06 µg/mL (≈ 0.0613 µM)
CCOC(=O)[C@H]1[C@H](C)O[C@@H](O[C@H]2[C@H](N(C)C)[C@@H](O)[C@H](O[C@H]3[C@@H](CC=O)C[C@@H](C)[C@@H](O)CN(CCCCc4ccccc4)CC[C@@H](C)OC(=O)C[C@@H](OC(=O)CC)[C@@H]3OC)O[C@@H]2C)C[C@@]1(C)OC(C)=O | 0.06 (≈ 0.0613 µM) | 0.25 (≈ 0.255 µM) | 1 (≈ 1.02 µM) | > 128 | 32 (≈ 32.7 µM) | 4 (≈ 4.08 µM) | 0.25 (≈ 0.255 µM) | 0.06 (≈ 0.0613 µM) | 8 (≈ 8.17 µM) | 0.5 (≈ 0.511 µM) | 0.5 (≈ 0.511 µM) | 0.13 (≈ 0.133 µM) | 128 (≈ 131 µM) | 0.06 (≈ 0.0613 µM) | 0.13 (≈ 0.133 µM) | 0.13 (≈ 0.133 µM) | > 128 | 0.13 (≈ 0.133 µM) | 0.5 (≈ 0.511 µM) | > 128 | MIC (Streptococcus pneumoniae [7]; [24]): 8 µg/mL (≈ 8.17 µM); MIC (Streptococcus pneumoniae [9]; [24]): 8 µg/mL (≈ 8.17 µM); MIC (Streptococcus pneumoniae [23]; [24]): 0.06 µg/mL (≈ 0.0613 µM)
CCOC(=O)[C@H]1[C@H](C)O[C@@H](O[C@H]2[C@H](N(C)C)[C@@H](O)[C@H](O[C@H]3[C@@H](CC=O)C[C@@H](C)[C@@H](OC(C)=O)CN(CCCCc4ccccc4)CCNC(=O)C[C@@H](OC(=O)CC)[C@@H]3OC)O[C@@H]2C)C[C@@]1(C)OC(C)=O | 1 (≈ 1.01 µM) | 1 (≈ 1.01 µM) | 2 (≈ 2.02 µM) | > 128 | > 128 | 8 (≈ 8.06 µM) | 1 (≈ 1.01 µM) | 0.5 (≈ 0.504 µM) | 8 (≈ 8.06 µM) | 2 (≈ 2.02 µM) | 2 (≈ 2.02 µM) | 0.5 (≈ 0.504 µM) | > 128 | 0.5 (≈ 0.504 µM) | 0.5 (≈ 0.504 µM) | 0.5 (≈ 0.504 µM) | > 128 | 1 (≈ 1.01 µM) | 1 (≈ 1.01 µM) | > 128 | MIC (Streptococcus pneumoniae [7]; [24]): > 128 µg/mL; MIC (Streptococcus pneumoniae [9]; [24]): > 128 µg/mL; MIC (Streptococcus pneumoniae [23]; [24]): 0.5 µg/mL (≈ 0.504 µM)
